Most compounds without a hit are left out; they make up all but 5.1% or so of the library.
APP 5'UTR act: APP 5'UTR luciferase reporter activation. SH-SY5Y APP 5'UTR luciferase reporter, luminescence; zero percent = DMSO vehicle wells. activation, % at 2 µM. actives 1% (n = 190,000);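 active means activation above a set limit, based on mean plus 3 SD of controls, cut at about 140% in these data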
STAT1 inh: inhibitors of IFN-gamma induced STAT1 signaling; AID 920; inhibition, % at 5.5 µM; actives 0.35% (n = 200,000); NIH 3T3 STAT1-luciferase reporter, luminescence;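 active means inhibition above a set limit, the mean inhibition across all tested compounds plus 3 SD, cut at about 34% in these data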;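 further: 0% = IFN-gamma with DMSO and 100% = IFN-gamma with 300 µM nifuroxazide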
STAT3 blocker: reduces IL-6 driven STAT3 reporter signal | AID 862 | actives 0.89% (n = 190,000) | inhibition, % at 5.5 µM | U3A cells, IL-6 STAT3-luciferase reporter, luminescence; host cell line lacks STAT1;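 active means inhibition above the mean inhibition across all screened compounds plus 3 SD, cut at about 44% in these data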;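 further: 0% = DMSO only wells and 100% = 100 µM nifuroxazide control wells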
NF-kB neuron act: raises NF-kB expression in human neuronal cells. NF-kB reporter expression; hits give high values. fold change at 12.5 µM. actives 1.6% (n = 190,000). AID 1239; in the data active means fold change above about 3.3
STAT1 act: increases IFN-gamma driven STAT1 reporter signal; AID 932; actives 2.6% (n = 200,000); NIH 3T3 STAT1-luciferase reporter, luminescence; 100% = IFN-gamma alone, no compound; activation (% of control), % at 5.5 µM;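 active means activation above the screen-wide mean activation plus 3 SD, cut at about 130% in these data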;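 further: raw ratio to IFN-gamma control signal so 100% means no change and 0% no light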
STAT3 activator: increases IL-6 driven STAT3 reporter signal; U3A cells, IL-6 STAT3-luciferase reporter, luminescence; 100% = signal with IL-6 EC80 alone; activation (% of control), % at 5.6 µM; actives 0.91% (n = 190,000); AID 871;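 active means activation above the screen-wide mean of compound activation plus 3 SD, cut at about 130% in these data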;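 further: 0% = background luminescence of wells with medium and substrate only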
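Assay system – human STAT1-deficient U3A cells with stable STAT3-luciferase reporter · Also added – IL-6 (33 ng/mL) · Schedule – compound 1 h, then IL-6 6 h at 37 °C · Technique – reporter luminescence signal · Evaluation – % activation versus median of IL-6-stimulated wells · Benchmarks – IL-6-only wells as 100% reference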
Active calls of the source: *; / = no result given.

SMILES	APP 5'UTR act	STAT1 inh	STAT3 blocker	NF-kB neuron act	STAT1 act	STAT3 activator
CC(C)CCNC(=O)c1sc2ccc(S(=O)(=O)N3CCCCC3)cc2c1N	6.9	4.9	-2.2	0.65	95.5	98.2
O=C1CCCC/C1=C/Nc1cccc(C(F)(F)F)c1	-3.6	-27.3	12.0	1.32	123.1	98.5
COc1ccc2cc3c(N)nn(C(=O)Cc4ccc(Cl)cc4)c3nc2c1	3.1	1.8	15.9	1.14	98.4	93.8
CC1CC(C)(C)NC(=S)N1CCCC(=O)N1CCN(c2ccccc2F)CC1 (stereo not given)	20.1	-7.4	-2.9	0.94	106.5	100.3
Oc1ccc(-c2csc(Nc3ncccn3)n2)cc1	173.1*	-49.5	23.9	9.11*	146.0*	83.3
CC(=O)N=C(N)Sc1nc2ccccc2[nH]1	63.2	-37.4	0.5	2.7	134.5*	101.8
O=C(COC(=O)CC12CC3CC(CC(C3)C1)C2)Nc1cccnc1Cl	12.9	-0.2	7.3	1.36	100.4	101.8
NS(=O)(=O)c1ccc(NC(=O)/C=C/c2ccccc2[N+](=O)[O-])cc1	3.7	2.3	-3.1	0.95	97.4	104.4
COc1ccc(/C(N)=N/OC(=O)/C=C/c2ccccc2)cc1	3.0	-22.1	17.3	1.16	120.4	87.9
Cc1ccc2nc3sc(C(=O)N4CCOCC4)c(N)c3cc2c1	192.4*	50.4*	89.9*	1.61	54.0	28.6
CCCCCCN1C=CC(=C2C(=O)c3ccccc3C2=O)C=C1	48.4	81.0*	99.7*	1.32	24.1	16.4
Cc1cc(OCC(=O)O/N=C(\N)c2ccccc2)ccc1Br	10.0	-12.4	3.4	1.65	110.9	101.1
COc1ccc(NC(=O)N2CCc3ccccc32)cc1	176.3*	-17.8	43.3	10.5*	124.5	64.5
O=C(/C=C/c1ccco1)N1CCc2ccccc21	249.7*	12.2	35.4	7.7*	90.0	73.4
CN(C)/C=C1\Oc2ccc3ccccc3c2C1=O	86.3	-37.4	16.8	3.73*	135.4*	92.3
COc1ccc(-n2nnnc2S(=O)(=O)CC(=O)N2CCCCC2)cc1	-15.8	36.1*	29.2	0.54	67.2	82.2
COC(=O)c1ccc(/C=N/Nc2nc(N3CCCCC3)nc(N3CCCCC3)n2)cc1	8.8	1.0	15.8	1.29	98.4	95.8
COC(=O)c1c(C)[nH]c(C(=O)/C=C/c2cccc(Cl)c2)c1C	74.1	-8.7	7.1	1.62	107.8	95.9
CCOc1cccc(C(=O)Nc2nc(-c3ccc(S(=O)(=O)N4CCOCC4)cc3)cs2)c1	-3.9	34.9*	33.7	0.53	68.6	73.4
Cc1ccc(N/C=C2\CCCCC2=O)nc1	5.7	-37.9	8.7	1.84	134.6*	94.6
O=Cc1ccc(OCC(=O)N2CCOCC2)cc1	17.2	-7.1	0.5	1.02	104.8	101.5
O=C(O)C(Cc1ccccc1)N1C(=O)c2ccccc2C1=O (stereo not given)	12.9	-3.2	-13.3	0.98	103.0	108.2
Cc1cc(C(=O)NCc2ccco2)no1	-1.5	4.9	2.9	1.19	95.5	97.7
O=C(CSc1nnc(NC(=O)C2CC2)s1)Nc1ccc2c(c1)OCCO2	16.3	-7.5	-3.5	1.13	105.1	105.0
COc1ccc(CNS(=O)(=O)NCc2ccc(C)cc2)cc1	-2.0	0.3	0.5	1.11	98.6	102.5
SMILES	APP 5'UTR act	STAT1 inh	STAT3 blocker	NF-kB neuron act	STAT1 act	STAT3 activator
COC(=O)c1c(C)[nH]c(C(=O)/C=C/c2ccccc2)c1C	120.6	-44.9	29.1	1.55	140.1*	77.4
C/C(=N\Nc1ccc(Cl)c(C(=O)O)c1)c1cc2ccccc2o1	11.4	-16.2	10.9	0.99	113.5	97.2
CCOC(=O)/C(=N\Nc1cc(Cl)ccc1Cl)N1CCN(CC)CC1	-11.8	4.5	-9.5	1.07	95.9	104.0
Cc1ccc(C(=O)N/N=C2\CCc3ccccc32)c(C)c1	126.7	-54.3	-2.5	5.68*	149.0*	105.4
CCOC(=O)C1(CC2CCCCO2)CCN(C(=O)NCc2ccccc2)CC1 (stereo not given)	13.8	7.7	2.1	1.06	91.5	102.7
O=C1c2ccccc2NC(c2ccccc2)N1/N=C/c1ccccc1 (stereo not given)	127.8	-13.9	18.1	3.8*	112.4	89.2
Cn1c(-c2ccc3c(c2)OCO3)cnc1NCc1ccccc1Cl	60.1	-45.1	20.1	2.31	139.9*	87.7
COc1cccc(-c2cc3nc4c(c(NCC(C)(C)CN(C)C)n3n2)CCCC4)c1	102.8	-44.8	-8.5	0.9	140.4*	108.4
COc1ccc(CNC(=O)COc2ccc([N+](=O)[O-])cc2)cc1	-8.3	0.6	0.0	0.99	99.5	105.5
Cc1csc(NC(=O)c2ccc(N3CCCC3=O)cc2)n1	47.4	65.2*	89.3*	1.44	38.5	25.0
O=C(CN1C(=O)C2C3c4ccccc4C(c4ccccc43)C2C1=O)Nc1ccccc1C(=O)O (stereo not given)	-10.2	-3.4	-2.1	1.23	103.0	104.2
O=C(COC(=O)c1cc([N+](=O)[O-])ccc1NCCO)c1ccccc1	10.9	2.3	2.7	0.91	98.0	99.6
O=C(c1cccs1)N1CCC(c2ccccc2)C1 (stereo not given)	68.0	-37.9	-0.8	2.44	134.7*	104.3
NNc1ncnc2c1cnn2-c1ccccc1	-5.5	0.0	-9.8	0.76	100.0	109.3
O=C(COC(=O)CCCN1C(=O)c2cccc3cccc(c23)C1=O)Nc1cccc(C(F)(F)F)c1	0.9	-8.9	-2.1	1.03	108.5	100.4
CCCC(=O)Nc1nc(C)c(C(C)=O)s1	-30.9	-6.4	13.5	1.17	104.0	94.2
COc1cc(NC(=O)CSc2nnc(NC(C)C)s2)cc(OC)c1OC	3.8	9.0	7.9	1.21	89.6	95.2
O=C(Nc1ccc(N2CCOCC2)cc1)c1cnsn1	24.1	44.1*	86.8*	0.58	59.6	30.9
Cc1ccc(NC(=O)OC(C)CNC(=O)Oc2cccc(C)c2)cc1 (stereo not given)	44.5	-44.2	15.7	1.69	139.5*	96.0
Cc1ccc(N2C(=O)N(CC(=O)C(C)(C)C)c3ccccc3S2(=O)=O)cc1	7.8	9.6	7.5	0.75	91.2	100.8
O=c1c2cc(N3CCOCC3)ccc2[nH]c(=S)n1CCc1ccccc1	14.5	-35.7	29.9	1.76	131.6*	81.8
O=C(c1cccc(-c2ccc(O)cc2)c1)N1CCN(c2ccc(F)cc2)CC1	12.0	10.2	9.5	0.9	89.9	97.7
CCC(C)/C(C)=N/NC(=O)c1ccc(COc2ccc(Cl)c(C)c2)cc1 (stereo not given)	7.2	-34.0	-14.0	1.54	129.9*	114.3
COC(=O)Cc1ccc(NC(=O)c2ccc(Br)o2)cc1	51.5	-28.3	9.4	1.75	126.0	94.6
COc1ccccc1NC(=O)CN1CC(=O)Nc2ccccc21	-2.6	15.0	-33.7	0.93	85.8	134.1*
CCCCOCCCNC(=O)c1ccc(OC)cc1	-10.7	0.7	10.7	1.24	99.3	96.5
CCCC(=O)NCc1cc(-c2nn(C)c(=O)c3ccccc23)ccc1OC	13.5	10.0	-1.3	0.87	89.6	105.2
O=C(CN1CCN(S(=O)(=O)c2ccccc2)CC1)Nc1ccccc1C(=O)c1ccccc1	-0.3	0.5	-2.1	0.59	99.5	104.5
CC1=CC(=O)C=C(C)C1=NOc1ccccc1[N+](=O)[O-]	-26.4	5.1	-5.4	3.7*	94.8	105.6
Cc1ccc(Nc2n[nH]c(C)c2[N+](=O)[O-])c(C)c1	27.5	-8.2	-7.1	5.29*	107.1	107.0

Assay outcomes as filed in PubChem BioAssay.
